Laboratory results: ChEMBL document CHEMBL1149155, “Development of a new radioligand, N-(5-fluoro-2-phenoxyphenyl)-N-(2-[18F]fluoroethyl-5-methoxybenzyl)acetamide, for pet imaging of peripheral benzodiazepine receptor in primate brain” (J Med Chem, 2004)

How the values were obtained:
[1] = target: GABA-A receptor; anion channel; experiment: In vitro inhibition of [11C]flumazenil binding to GABA-A central benzodiazepine receptor of rat brain
How it was run: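 Rat brain sagittal cryosections (20 μm, male Sprague-Dawley) preincubated 20 min at 25 °C in 50 mM Tris-HCl pH 7.4, then incubated 30 min at 37 °C with [11C]flumazenil (1 nM) and compound 0.1–1000 nM; nonspecific binding defined with 10 μM flumazenil. Cerebellum radioactivity read by imaging plate; probit-derived IC50 converted to Ki; n = 3.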

[2] = target: Translocator protein (Rattus norvegicus, UniProt P16257); experiment: In vitro inhibition of [11C]2 binding to Peripheral benzodiazepine receptor (PBR) in rat brain; assay type: tissue-based
[3] = Partition coefficient of the compound; assay type: physicochemical; conditions: octanol/water
How it was run: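 LogD measured by shake-flask partition between phosphate buffer (pH 7.4) and octanol; mean of n = 3.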

[4] = target: GABA-A receptor; anion channel; experiment: Inhibition of [11C]flumazenil binding to GABA-A central benzodiazepine receptor of monkey brain
[5] = target: Translocator protein (Homo sapiens, UniProt P30536); experiment: Binding affinity for Peripheral benzodiazepine receptor compared to [11C]2 in monkey brain (No affinity); parameters: species or system Cercopithecidae; conditions: target entry is the homologue from another species
[6] = species on record: Mus musculus; experiment: Compound was tested for radioactivity level in mice adrenal glands (Compound is radiolabeled); assay type: ADME, organism-based, Adrenal gland; conditions: in vivo
How it was run: (§1)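 Male ddY mice (30–40 g, 9 weeks) given 18F-ligand in saline (average 8 MBq) via tail vein; four per time point killed at 5, 15, 30, 60, 120 min. Brain, liver, lung, heart, kidney, adrenal, bone and blood weighed and gamma-counted; decay-corrected %ID/g wet tissue.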

[7] = species on record: Mus musculus; experiment: Compound was tested for radioactivity level in mice kidney (Compound is radiolabeled); assay type: ADME, organism-based; conditions: in vivo; how it was run: as §1
[8] = species on record: Mus musculus; experiment: Compound was tested for radioactivity level in mice lungs (Compound is radiolabeled); assay type: ADME, organism-based; conditions: in vivo; how it was run: as §1
[9] = species on record: Mus musculus; experiment: Compound (0.09% dose/g) was tested for accumulation in mice bone (Compound is radiolabeled) after 120 min; No increase; assay type: ADME, organism-based, Bone element; conditions: in vivo, 2 h; how it was run: as §1
[10] = Half life was determined; assay type: ADME; conditions: rat
[11] = species on record: Mus musculus; experiment: Compound was tested for radioactivity level in mice heart (Compound is radiolabeled); assay type: ADME, organism-based; conditions: in vivo; how it was run: as §1
[12] = species on record: Mus musculus; experiment: Compound was tested for radioactivity level in mice brain (Compound is radiolabeled); 2.2-4.9% ID/g; assay type: ADME, organism-based; conditions: in vivo; how it was run: as §1
[13] = species on record: Mus musculus; experiment: Compound (0.31% dose/g) was tested for accumulation in mice bone (Compound is radiolabeled) after 30 min; Low increase; assay type: ADME, organism-based; conditions: in vivo, 0.5 h; how it was run: as §1

Translocator protein (Rattus norvegicus, UniProt P16257), sequence (P16257 whole entry, looked up): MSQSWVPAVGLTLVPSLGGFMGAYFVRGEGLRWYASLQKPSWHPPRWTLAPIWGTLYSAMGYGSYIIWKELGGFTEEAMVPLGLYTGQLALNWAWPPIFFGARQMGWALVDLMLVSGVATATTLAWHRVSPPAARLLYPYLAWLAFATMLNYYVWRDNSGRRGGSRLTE
Translocator protein (Homo sapiens, UniProt P30536), sequence (P30536 whole entry): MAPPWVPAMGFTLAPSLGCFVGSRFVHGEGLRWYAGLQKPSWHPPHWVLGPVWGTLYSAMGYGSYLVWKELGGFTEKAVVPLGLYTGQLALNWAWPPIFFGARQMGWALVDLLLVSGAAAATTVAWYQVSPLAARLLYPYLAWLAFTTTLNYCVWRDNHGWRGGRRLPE

Structure (SMILES) | Ki [1] [nM] | Ki [2] [nM] | logD [3] | IC50 [4] [nM] | IC50 [5] | Radioactivity level [6] [%] | Radioactivity level [7] [%] | Radioactivity level [8] [%] | Activity [9] | T1/2 [10] [h] | Radioactivity level [11] [%] | Radioactivity level [12] [%] | Activity [13]
COc1ccc(OCCOS(=O)(=O)c2ccc(C)cc2)c(CN(C(C)=O)c2cc(F)ccc2Oc2ccccc2)c1 | > 1000 | 18.1 | 4.65 | – | – | – | – | – | – | – | – | – | –
CC(=O)Nc1cc(F)ccc1Oc1ccccc1 | – | – | – | > 10000 | Not Active | – | – | – | – | – | – | – | –
COc1ccc(OCI)c(CN(C(C)=O)c2cc(F)ccc2Oc2ccccc2)c1 | > 1000 | 4.8 | 4.02 | – | – | – | – | – | – | – | – | – | –
COc1ccc(OCF)c(CN(C(C)=O)c2cc(F)ccc2Oc2ccccc2)c1 | > 1000 | 0.17 | 3.7 | – | – | > 5 | > 5 | > 5 | 5.6% | 1.83 | > 5 | – | –
CCC(C)N(C)C(=O)c1cc2ccccc2c(-c2ccccc2Cl)n1 (stereo not drawn) [PK-11195] | > 1000 | – | 2.78 | – | – | – | – | – | – | – | – | – | –
COc1ccc(OC)c(CN(C(C)=O)c2cc(F)ccc2Oc2ccccc2)c1 | > 1000 | 0.16 | 3.65 | – | – | – | – | – | – | – | – | – | –
COc1ccc(OCCF)c(CN(C(C)=O)c2cc(F)ccc2Oc2ccccc2)c1 | > 1000 | 0.078 | 3.81 | – | – | > 5 | > 5 | > 5 | Not Active | 1.83 | > 5 | < 4.9 | Partially active
